Activity calls are given as the source filed them. The calls are words filed in the database; no cut-off is given here.
Legend:
[1] = Cytotoxicity against human ARPE19 cells at 20 uM by LDH assay; type: cell-based; conditions: arpe-19, 20 µM
[2] = molecular target: T1, NAD-dependent protein deacetylase sirtuin-3, mitochondrial (Homo sapiens) (UniProt Q9NTG7); conditions: at 50 µM
T1 sequence (whole entry): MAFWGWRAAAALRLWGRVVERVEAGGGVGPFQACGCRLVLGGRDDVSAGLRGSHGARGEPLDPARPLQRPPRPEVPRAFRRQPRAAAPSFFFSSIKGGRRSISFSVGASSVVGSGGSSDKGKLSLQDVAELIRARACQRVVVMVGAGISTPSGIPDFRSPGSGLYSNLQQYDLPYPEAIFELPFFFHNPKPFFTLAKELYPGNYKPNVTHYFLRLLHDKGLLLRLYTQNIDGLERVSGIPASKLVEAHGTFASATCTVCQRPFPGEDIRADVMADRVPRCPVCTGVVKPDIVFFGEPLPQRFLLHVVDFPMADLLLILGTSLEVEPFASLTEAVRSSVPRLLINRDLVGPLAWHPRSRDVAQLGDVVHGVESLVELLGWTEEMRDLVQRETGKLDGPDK

MCF7 [3] = experiment: Cell cycle arrest in human MCF7 cells assessed as accumulation at G2 phase at 100 uM after 18 hrs by propidium iodide staining-based FACS flow cytometric analysis (reference value: 14.7%); type: functional
A549 [4] = experiment: Cell cycle arrest in human A549 cells assessed as accumulation at S phase at 100 uM after 18 hrs by propidium iodide staining-based FACS flow cytometric analysis (reference value: 17.8%); type: functional
A549 [5] = experiment: Cytotoxicity against human A549 cells assessed as cell death at 100 uM after 18 hrs by propidium iodide staining-based FACS flow cytometric analysis; type: functional
MCF7 [6] = experiment: Cytotoxicity against human MCF7 cells at 50 uM by LDH assay; type: functional, cell-based
MCF7 [7] = experiment: Cytotoxicity against human MCF7 cells assessed as cell death at 100 uM after 18 hrs by propidium iodide staining-based FACS flow cytometric analysis; type: functional
A549 [8] = experiment: Cell cycle arrest in human A549 cells assessed as accumulation at G2 phase at 100 uM after 18 hrs by propidium iodide staining-based FACS flow cytometric analysis (reference value: 19.4%); type: functional
[9] = Cytotoxicity against human SH-SY5Y cells at 20 uM by LDH assay; type: cell-based
A549 [10] = experiment: Cell cycle arrest in human A549 cells assessed as accumulation at G1 phase at 100 uM after 18 hrs by propidium iodide staining-based FACS flow cytometric analysis (reference value: 62.3%); type: functional
[11] = molecular target: T2, NAD-dependent protein deacetylase sirtuin-2 (Homo sapiens) (UniProt Q8IXJ6); experiment: Inhibition of human recombinant GST-tagged SIRT2 using KI179 as substrate at 50 uM preincubated for 5 mins followed by enzyme addition measured after 1 hr by fluorescence assay relative to control
T2 sequence (whole entry): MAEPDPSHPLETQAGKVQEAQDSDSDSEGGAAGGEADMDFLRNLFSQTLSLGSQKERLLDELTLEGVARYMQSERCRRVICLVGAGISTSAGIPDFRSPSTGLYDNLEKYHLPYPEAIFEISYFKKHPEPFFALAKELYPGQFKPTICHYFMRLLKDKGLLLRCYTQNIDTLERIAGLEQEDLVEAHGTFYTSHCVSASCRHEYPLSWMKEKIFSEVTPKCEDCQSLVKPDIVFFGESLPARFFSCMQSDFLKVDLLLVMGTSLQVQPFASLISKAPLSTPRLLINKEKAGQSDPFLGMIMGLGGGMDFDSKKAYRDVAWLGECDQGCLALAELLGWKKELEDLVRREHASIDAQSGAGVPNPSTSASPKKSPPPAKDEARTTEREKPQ
Outline: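 Recombinant GST-SIRT2, Fluor de Lys assay in SIRT assay buffer. Acetylated peptide KI179 at 0.7 Km (Km 198 µM) and NAD+ at 0.9 Km (reported Km 547 µM). Buffer, substrate, NAD+ and compound in DMSO preincubated 5 min at room temperature. Enzyme added to start; 1 h at 37 °C. Developer with 2 mM nicotinamide added; 45 min at 37 °C; fluorescence read. Mean ± SD, ≥3 experiments.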

[12] = molecular target: T3, NAD-dependent protein deacetylase sirtuin-2 (Homo sapiens, UniProt Q8IXJ6); experiment: Inhibition of human recombinant GST-tagged SIRT2 using KI179 as substrate preincubated for 5 mins followed by enzyme addition measured after 1 hr by fluorescence assay
T3 sequence (Q8IXJ6 whole entry): T2 sequence (whole entry)
Outline: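 Fluor de Lys deacetylation assay. […] Mix preincubated 5 min at room temperature, started with enzyme, run 1 h at 37°C. Developer with 2 mM nicotinamide then added for 45 min at 37°C before fluorescence reading.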

[13] = molecular target: T4, NAD-dependent protein deacetylase sirtuin-1 (Homo sapiens) (UniProt Q96EB6); experiment: Inhibition of SIRT1 in etoposide-induced human ARPE19 cells assessed as increase in p53 acetylation at Lys382 at 20 uM after 5 hrs by Western blotting analysis; type: cell-based
T4 sequence (whole entry): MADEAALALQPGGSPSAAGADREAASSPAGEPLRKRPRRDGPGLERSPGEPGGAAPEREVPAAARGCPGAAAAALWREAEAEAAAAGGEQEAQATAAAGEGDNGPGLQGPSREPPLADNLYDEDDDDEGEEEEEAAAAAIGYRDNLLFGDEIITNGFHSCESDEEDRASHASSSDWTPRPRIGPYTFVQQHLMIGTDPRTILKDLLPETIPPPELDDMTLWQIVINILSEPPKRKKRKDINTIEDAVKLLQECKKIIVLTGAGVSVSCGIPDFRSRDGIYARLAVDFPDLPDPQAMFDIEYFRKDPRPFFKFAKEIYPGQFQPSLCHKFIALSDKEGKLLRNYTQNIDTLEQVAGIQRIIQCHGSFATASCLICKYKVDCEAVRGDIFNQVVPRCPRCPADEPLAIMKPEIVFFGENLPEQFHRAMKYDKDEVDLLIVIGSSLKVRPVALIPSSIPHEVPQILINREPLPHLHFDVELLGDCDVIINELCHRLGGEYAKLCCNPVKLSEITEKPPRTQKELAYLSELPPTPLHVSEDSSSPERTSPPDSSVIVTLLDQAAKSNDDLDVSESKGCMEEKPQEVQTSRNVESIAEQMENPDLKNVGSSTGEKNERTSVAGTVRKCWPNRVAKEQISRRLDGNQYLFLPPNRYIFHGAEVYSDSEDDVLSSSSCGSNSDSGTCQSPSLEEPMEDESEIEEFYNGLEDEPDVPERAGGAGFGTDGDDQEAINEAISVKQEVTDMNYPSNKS
Outline: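 ARPE-19 or SH-SY5Y cells seeded 24 h ahead, then given 20 μM compound and 100 μM etoposide together for 5 h before harvest. Acetylated p53 detected by Western blot. Mean ± SEM of 2 independent experiments.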

[14] = molecular target: T5, NAD-dependent protein deacetylase sirtuin-3, mitochondrial (Homo sapiens, UniProt Q9NTG7); experiment: Inhibition of human recombinant His-tagged SIRT3 using KI179 as substrate preincubated for 5 mins followed by enzyme addition measured after 1 hr by fluorescence assay
T5 sequence (Q9NTG7 whole entry): T1 sequence (whole entry)

MCF7 [15] = experiment: Growth inhibition of human MCF7 cells at >= 50 uM after 72 hrs by sulforhodamine B assay

COc1ccc(C(=O)CNC(=O)[C@H](CCCCNC(C)=S)NC(=O)OCc2ccccc2)cc1
Activity [1]: Non-toxic
inhibition [2]: 82%
Activity (MCF7 [3]): 8.7%
Activity (A549 [4]): 7.7%
Activity (A549 [5]): inactive
Activity (MCF7 [6]): inactive
Activity (MCF7 [7]): inactive
Activity (A549 [8]): 9.4%
Activity [9]: Non-toxic
Activity (A549 [10]): 82.2%
inhibition [11]: 97%
IC50 [12]: 2.53 µM
inhibition [13]: Active
IC50 [14]: 8.35 µM
growth inhibition (GI) (MCF7 [15]): Active

From ChEMBL document CHEMBL2417552, “Screen of pseudopeptidic inhibitors of human sirtuins 1-3: two lead compounds with antiproliferative effects in cancer cells” (J Med Chem, 2013)
